Published values from different studies.
Lines come from different studies, so protocols differ.
PPO3: PPO3 (Agaricus bisporus, UniProt C7FF04)
HTR2A: 5-hydroxytryptamine receptor 2A (HTR2A, Homo sapiens, UniProt P28223)

| Compound | target | effect on | action | technique | tested at | inhibition [%] |
| --- | --- | --- | --- | --- | --- | --- |
| COc1cc(/C=C/C(=O)O)ccc1OCc1cn(CC(=O)Nc2ccc(Cl)cc2Cl)nn1 | PPO3 | enzyme activity | inhibitor | – | 40 µM | 7.73 |
| COc1cc2cc3c4c(cc(OC)c(OC)c4c2cc1OC)CCN3C | HTR2A | ligand displacement | – | radioligand | 10 µM | 10 |
| COc1cc(/C=C/C(=O)O)ccc1OCc1cn(CC(=O)Nc2cccc(Cl)c2)nn1 | PPO3 | enzyme activity | inhibitor | – | 40 µM | 11.4 |
| CN1CCC[C@H]1c1cccnc1 | Kappa-type opioid receptor (OPRK1, Homo sapiens, UniProt P41145) | ligand displacement | – | – | 50 µM | -10.9 |
| CC[C@H](C)[C@@H](C(=O)N1CCC[C@H]1c1nccs1)N(C)C(=O)[C@H](CC(C)C)N(C)C(=O)[C@H](Cc1ccc(OC)cc1)N(C)C(=O)/C=C(\C)OC | Cannabinoid receptor 1 (CNR1, Homo sapiens, UniProt P21554) | β-arrestin recruitment | antagonist | – | 20 µM | 53 |
| CC(C)CC(=O)OC[C@H]1O[C@@](C#N)(c2ccc3c(N)ncnn23)[C@H](O)[C@@H]1O | Adenosine receptor A2a (ADORA2A, Homo sapiens, UniProt P29274) | cell-free assay | – | – | 20 µM | 13 |
| COc1cc2c(cc1OC)-c1c(OC)c(OC)cc3c1[C@H](C2)N(C)CC3 | HTR2A | ligand displacement | – | radioligand | 10 µM | 65 |
| COc1cc(/C=C/C(=O)O)ccc1OCc1cn(CC(=O)NCCc2ccccc2)nn1 | PPO3 | enzyme activity | inhibitor | – | 40 µM | 10.4 |
| CCOC(=O)Cc1c2c3c(cc(OC)c(OC)c3c3cc(OC)c(OC)cc13)CCN2C | HTR2A | ligand displacement | – | radioligand | 10 µM | 17 |
| c1cncc([C@@H]2CCCN2)c1 | HTR2A | ligand displacement | – | – | 50 µM | -7.27 |
| COc1cc(/C=C/C(=O)O)ccc1OCc1cn(CC(=O)Nc2ccc([N+](=O)[O-])cc2)nn1 | PPO3 | enzyme activity | inhibitor | – | 40 µM | 14 |
| COc1cc2c3c(c1OC)-c1c(OC)ccc(Cl)c1CC3N(C)CC2 (racemic) | HTR2A | ligand displacement | – | radioligand | 10 µM | 70 |
